From ChEMBL document CHEMBL1649328, “Assessment of pandemic and seasonal influenza A (H1N1) virus susceptibility to neuraminidase inhibitors in three enzyme activity inhibition assays” (Antimicrob Agents Chemother, 2010)

Experiments:
Assay type in all cases: functional, organism-based
Influenza A virus [1] = assay: Antiviral activity against influenza A (A/Singapore/57/2009 (H1N1)) virus harboring neuraminidase H275Y mutant after 30 mins by NA-star substrate based chemiluminescent assay
Outline: (§1)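 Titrated virus in NA-Star buffer (26 mM MES, 4 mM CaCl2, pH 6.0) was preincubated with ten half-log inhibitor dilutions (0.03–1,000 nM final) for 30 min at 37°C, then with substrate for 30 min at room temperature. Accelerator solution was added and luminescence read for 0.1 s. IC50 came from a Vmax·[1−x/(K+x)] fit, mean of ≥3 experiments.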

Influenza A virus [2] = assay: Antiviral activity against influenza A (A/North Carolina/01/2009 (H1N1)) virus harboring neuraminidase H275Y mutant after 30 mins by MUNANA substrate based fluorometric assay
Outline: (§2)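 Fluorometric NA inhibition with MUNANA (100 μM final). Titrated virus in NA-Star buffer (26 mM MES, 4 mM CaCl2, pH 6.0) was preincubated with ten half-log inhibitor dilutions (0.03–1,000 nM final) for 30 min at 37°C, then with substrate for 30 min at 37°C. The reaction was stopped with 0.1 M glycine in 25% ethanol, pH 10.7, and 4-methylumbelliferone was read at ex 365/em 450 nm. IC50 came from a Vmax·[1−x/(K+x)] fit, mean of ≥3 experiments.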

Influenza A virus [3] = assay: Antiviral activity against influenza A (A/Montana/02/2009 (H1N1)) virus harboring neuraminidase H275Y mutant after 16 to 18 hrs by fetuin substrate based colorimetric assay
Outline: (§3)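 Colorimetric NA inhibition with fetuin substrate. Virus was diluted in NA-Star buffer (26 mM MES, 4 mM CaCl2, pH 6.0) to give OD549 of 0.4–0.8 after 18 h. It was preincubated with ten half-log inhibitor dilutions (0.03–1,000 nM final) for 1 h at 37°C, then with fetuin (5.5 mg/ml final) for 16–18 h at 37°C. Released sialic acid was read at 549 nm after periodate/TBA reaction and butanol extraction. IC50 came from a Vmax·[1−x/(K+x)] fit, mean of ≥2 experiments.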

Influenza A virus [4] = assay: Antiviral activity against influenza A (A/North Carolina/01/2009 (H1N1)) virus harboring neuraminidase H275Y mutant after 30 mins by NA-star substrate based chemiluminescent assay; outline: as §1
Influenza A virus [5] = assay: Antiviral activity against influenza A (A/Hong Kong/2369/2009 (H1N1)) virus harboring neuraminidase H275Y mutant after 30 mins by MUNANA substrate based fluorometric assay; outline: as §2
Influenza A virus [6] = assay: Antiviral activity against influenza A (A/Osaka/180/2009 (H1N1)) virus harboring neuraminidase H275Y mutant after 30 mins by MUNANA substrate based fluorometric assay; outline: as §2
Influenza A virus [7] = assay: Antiviral activity against influenza A (A/Washington/29/2009 (H1N1)) virus harboring neuraminidase H275Y mutant after 16 to 18 hrs by fetuin substrate based colorimetric assay; outline: as §3
Influenza A virus [8] = assay: Antiviral activity against influenza A (A/Montana/02/2009 (H1N1)) virus harboring neuraminidase H275Y mutant after 30 mins by MUNANA substrate based fluorometric assay; outline: as §2
Influenza A virus [9] = assay: Antiviral activity against influenza A (A/Montana/02/2009 (H1N1)) virus harboring neuraminidase H275Y mutant after 30 mins by NA-star substrate based chemiluminescent assay; outline: as §1
Influenza A virus [10] = assay: Antiviral activity against influenza A (A/Osaka/180/2009 (H1N1)) virus harboring neuraminidase H275Y mutant after 16 to 18 hrs by fetuin substrate based colorimetric assay; outline: as §3
Influenza A virus [11] = assay: Antiviral activity against influenza A (A/Osaka/180/2009 (H1N1)) virus harboring neuraminidase H275Y mutant after 30 mins by NA-star substrate based chemiluminescent assay; outline: as §1
Influenza A virus [12] = assay: Antiviral activity against influenza A (A/Washington/29/2009 (H1N1)) virus harboring neuraminidase H275Y mutant after 30 mins by MUNANA substrate based fluorometric assay; outline: as §2
Influenza A virus [13] = assay: Antiviral activity against influenza A (A/Singapore/57/2009 (H1N1)) virus harboring neuraminidase H275Y mutant after 16 to 18 hrs by fetuin substrate based colorimetric assay; outline: as §3
Influenza A virus [14] = assay: Antiviral activity against influenza A (A/Hong Kong/2369/2009 (H1N1)) virus harboring neuraminidase H275Y mutant after 16 to 18 hrs by fetuin substrate based colorimetric assay; outline: as §3
Influenza A virus [15] = assay: Antiviral activity against influenza A (A/North Carolina/01/2009 (H1N1)) virus harboring neuraminidase H275Y mutant after 16 to 18 hrs by fetuin substrate based colorimetric assay; outline: as §3
Influenza A virus [16] = assay: Antiviral activity against influenza A (A/Hong Kong/2369/2009 (H1N1)) virus harboring neuraminidase H275Y mutant after 30 mins by NA-star substrate based chemiluminescent assay; outline: as §1
Influenza A virus [17] = assay: Antiviral activity against influenza A (A/Washington/29/2009 (H1N1)) virus harboring neuraminidase H275Y mutant after 30 mins by NA-star substrate based chemiluminescent assay; outline: as §1
Influenza A virus [18] = assay: Antiviral activity against influenza A (A/Singapore/57/2009 (H1N1)) virus harboring neuraminidase H275Y mutant after 30 mins by MUNANA substrate based fluorometric assay; outline: as §2

Row | SMILES | IC50 (Influenza A virus [1]) | IC50 (Influenza A virus [2]) | IC50 (Influenza A virus [3]) | IC50 (Influenza A virus [4]) | IC50 (Influenza A virus [5]) | IC50 (Influenza A virus [6]) | IC50 (Influenza A virus [7]) | IC50 (Influenza A virus [8]) | IC50 (Influenza A virus [9]) | IC50 (Influenza A virus [10]) | IC50 (Influenza A virus [11]) | IC50 (Influenza A virus [12]) | IC50 (Influenza A virus [13]) | IC50 (Influenza A virus [14]) | IC50 (Influenza A virus [15]) | IC50 (Influenza A virus [16]) | IC50 (Influenza A virus [17]) | IC50 (Influenza A virus [18])
1 | CO[C@@H]([C@@H]1OC(C(=O)O)=C[C@H](NC(=N)N)[C@H]1NC(C)=O)[C@H](O)CO [LANINAMIVIR] | 0.74 nM | 0.92 nM | 0.82 nM | 0.34 nM | 1.08 nM | 1.43 nM | 2.14 nM | 1.05 nM | 0.34 nM | 3.32 nM | 0.48 nM | 1.19 nM | 1.12 nM | 2.16 nM | 0.89 nM | 0.78 nM | 0.82 nM | 0.87 nM
2 | CC(=O)N[C@H]1[C@H]([C@H](O)[C@H](O)CO)OC(C(=O)O)=C[C@@H]1NC(=N)N [ZANAMIVIR] | 0.4 nM | 1.16 nM | 2.38 nM | 0.42 nM | 1.02 nM | 1.29 nM | 2.66 nM | 1.15 nM | 0.42 nM | 3.17 nM | 0.35 nM | 0.83 nM | 2.83 nM | 3.61 nM | 1.96 nM | 0.43 nM | 0.51 nM | 1 nM
